Published values pooled from the literature.
Each line is one published result; the experiments were not run side by side.
SULT1E1: Sulfotransferase 1E1 (SULT1E1, Homo sapiens, UniProt P49888)
Stromelysin-2: Stromelysin-2 (Homo sapiens, UniProt P09238)
PSMB6: Proteasome subunit beta type-6 (PSMB6, Homo sapiens, UniProt P28072)
CDK9 with cyclin T1: Cyclin-dependent kinase 9, with cyclin T1 (CDK9, Homo sapiens, UniProt P50750)

SMILES | target | test | conditions | quantity | value
Oc1c(Br)cc(Br)cc1Oc1ccc(Br)cc1Br | SULT1E1 | enzyme activity, substrate |  | Km | 8.87 µM
N=C(N)c1ccc2cc(OC(=O)c3ccc(N=C(N)N)cc3)ccc2c1 | Stromelysin-2 | enzyme activity, inhibitor | 10 µM | inhibition | 0%
Cc1cc(-c2nsc(=O)o2)c(S(C)(=O)=O)s1 | PSMB6 | enzyme activity, inhibitor |  | kinact/KI | 1.4 M⁻¹ s⁻¹
Cn1cc(-c2cccc(N3CCc4c(sc5c4CC(C)(C)C5)C3=O)c2CO)cc(Nc2ccncn2)c1=O | Cyclin-dependent kinase 9, with cyclin K (CDK9, Homo sapiens, UniProt P50750) | enzyme activity, inhibitor | 1 µM | inhibition | 11%
C#Cc1n[nH]c2c(-c3cn([C@@H](C)c4ccccc4)c(=O)[nH]c3=O)cc(F)cc12 | CDK9 with cyclin T1 | enzyme activity, inhibitor | 0.1 µM | inhibition | -1.8%
N#C[C@@H]1CC(F)(F)CN1C(=O)CNC(=O)c1ccnc2ccccc12 | Prolyl endopeptidase FAP (FAP, Homo sapiens, UniProt Q12884) | enzyme activity, inhibitor | 10 nM | inhibition | 35%
Nc1ncc(-c2nc(N3CCOCC3)nc(N3CCOCC3)n2)c(C(F)F)n1 | Serine/threonine-protein kinase Sgk2 (SGK2, Homo sapiens, UniProt Q9HBY8) | binding, competition with immobilised ligand | 10 µM | remaining binding | 84%
CN(C)C(=O)COC(=O)Cc1ccc(OC(=O)c2ccc(NC(=N)N)cc2)cc1 | Stromelysin-2 | enzyme activity, inhibitor | 10 µM | inhibition | 29%
CSc1sc(C)cc1-c1nsc(=O)o1 | PSMB6 | enzyme activity, inhibitor |  | kinact/KI | 0.03 M⁻¹ s⁻¹
COc1ncccc1-c1cnn2ccc(N3CCN(C(=O)OC(C)C)CC3)nc12 | Ankyrin repeat and protein kinase domain-containing protein 1 (ANKK1, Homo sapiens, UniProt Q8NFD2) | binding, competition with immobilised ligand | 1 µM | remaining binding | 13%
O=C(Nc1cccnn1)N1CCN([C@@H]2CCOc3cc(C(F)(F)F)ccc32)CC1 | C-X-C chemokine receptor type 4 (CXCR4, Homo sapiens, UniProt P61073) | cell-free assay | 20 µM | inhibition | -21%
Oc1cc(Br)cc(Br)c1Oc1ccc(Br)cc1Br | SULT1E1 | enzyme activity, substrate |  | Km | 63.2 µM
Cc1nn(C)cc1-c1nc2c(N3CCN(Cc4ccc(Cl)cc4)CC3)c(Cl)cnc2[nH]1 | Bone morphogenetic protein receptor type-2 (BMPR2, Homo sapiens, UniProt Q13873) | binding, competition with immobilised ligand | 1 µM | remaining binding | 100%
COc1ccc(S(=O)(=O)N(CC(=O)NO)CC(C)C)cc1 | Stromelysin-2 | enzyme activity, inhibitor | 0.1 µM | inhibition | 25%
Cn1cc(-c2cc(F)cc(N3CCn4c(cc5c4CCCC5)C3=O)c2CO)cc(Nc2ccc(N3CCN(C4COC4)CC3)cn2)c1=O | 5'-AMP-activated protein kinase catalytic subunit alpha-2 (PRKAA2, Homo sapiens, UniProt P54646) | enzyme activity, inhibitor | 0.1 µM | inhibition | 14%
CCOC(=O)c1ccc(OC(=O)CCCCCNC(=N)N)cc1 | Stromelysin-2 | enzyme activity, inhibitor | 10 µM | inhibition | 12%
C#Cc1n[nH]c2c(-c3cn([C@@H](C)c4ccccn4)c(=O)[nH]c3=O)cc(F)cc12 | CDK9 with cyclin T1 | enzyme activity, inhibitor | 0.1 µM | inhibition | 8.9%
